According to ChEMBL document CHEMBL3603766, “Structure-activity studies of Wnt/β-catenin inhibition in the Niclosamide chemotype: Identification of derivatives with improved drug exposure” (Bioorg Med Chem, 2015):
Activity calls are given as the source filed them. The rule behind the calls is not given here.

Key:
U2OS = assay: Inhibition of Wnt/beta-catenin in human U2OS cells assessed as internalization of frizzled-GFP at 12.5 uM after 6 hrs by confocal microscopic analysis; type: cell-based
Method in brief: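 U2OS cells stably expressing Frizzled1-GFP, plated 24 h, then exposed to 12.5 μM compound or DMSO for 6 h at 37 °C. Fixed with 4% paraformaldehyde and imaged by confocal microscopy (488 nm excitation). Punctate scored blind twice on a 0–5 scale against DMSO control.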

HEK293 = assay: Inhibition of Wnt/beta-catenin in HEK293 cells assessed as inhibition of Wnt3A-stimulated TOPFlash activity after 8 hrs; type: cell-based; conditions: Homo sapiens, HEK293, 8 h
Method in brief: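 HEK293 cells stably carrying p8xTOPFlash and Renilla pRL-TK, seeded at 100% confluency. Cells given Wnt-3A conditioned medium (from L Wnt-3A cells) containing compound (0.04–10 μM) or DMSO for 8 h. Lysed and read by dual luciferase, firefly normalized to Renilla, Wnt3A+DMSO = 100%. IC50 fit, mean ± SEM, n ≥ 2.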

HCT-116 [1] = assay: Cytotoxicity against human HCT116 cells assessed as growth inhibition after 72 hrs by MTS assay; type: functional, cell-based; conditions: HCT-116, 72 h
Method in brief: (§1)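 HCT116 colon cancer cells seeded at 5000 cells/well, exposed to compound at 0.04–10 μM for 72 h, then read by colorimetric MTS. Viability normalized to DMSO set at 100%. IC50 from curve fit, mean ± SEM, n = 3.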

Plasma [2] = assay: Drug uptake in plasma of CD1 mouse at 200 mg/kg, po by LC/MS-MS analysis; type: ADME, organism-based; conditions: in vivo
Method in brief: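 CD1 mice gavaged at 200 mg/kg with a solution (20 mg/ml) in 90% PEG 300 / 10% 1-methyl-2-pyrrolidinone. Blood sampled predose and at 0.25, 0.5, 1, 2, 4, 8 h. Plasma analyzed by LC/MS–MS, including for a potential active metabolite.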

[3] = Oral bioavailability in Sprague-Dawley rat at 5 mg/kg; type: ADME, organism-based; conditions: in vivo
[4] = Total clearance in Sprague-Dawley rat at 2 mg/kg, iv; type: ADME, organism-based; conditions: in vivo
[5] = Volume of distribution at steady state in Sprague-Dawley rat at 2 mg/kg, iv; type: ADME, organism-based; conditions: in vivo
[6] = Half life in Sprague-Dawley rat at 2 mg/kg, iv; type: ADME, organism-based; conditions: in vivo
HCT-116 [7] = assay: Cytotoxicity against human HCT116 cells assessed as growth inhibition up to 10 uM after 72 hrs by MTS assay; type: functional, cell-based; method in brief: as §1
Plasma [8] = assay: Drug level in CD1 mouse plasma treated with DK-520 at 200 mg/kg, po measured for 24 hrs by LC/MS-MS analysis; type: ADME, organism-based; conditions: in vivo
Method in brief: (§2)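 CD1 mice given prodrug orally as a solution in corn oil (20 mg/ml) at 200 mg/kg. Niclosamide in plasma quantified by LC/MS–MS, reported as ng/mL, mean ± SEM.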

[9] = Cytotoxicity against human breast cancer cells assessed as growth inhibition after 72 hrs by Cell Titer Glo Assay; type: functional, cell-based; conditions: Cancer cell lines, pooled result: one value given for 7 cell lines, strains, targets or settings
[10] = Lipophilicity, log P of the compound at pH <=4; type: physicochemical; conditions: octanol/water
[11] = Distribution coefficient, log D of the compound at pH 7; type: physicochemical; conditions: octanol/water
Plasma [12] = assay: Drug metabolism in CD1 mouse plasma assessed as niclosamide production at 200 mg/kg, po measured for 24 hrs by LC/MS-MS analysis; type: ADME, organism-based; conditions: in vivo; method in brief: as §2
Mus musculus [13] = assay: Tmax in CD1 mouse assessed as niclosamide at 200 mg/kg, po; type: ADME, organism-based; conditions: in vivo; method in brief: as §2
Mus musculus [14] = assay: Cmax in CD1 mouse assessed as niclosamide at 200 mg/kg, po; type: ADME, organism-based; parameters: dose 200 mg/kg, route oral; conditions: in vivo; method in brief: as §2
Mus musculus [15] = assay: Tlast in CD1 mouse assessed as niclosamide at 200 mg/kg, po; type: ADME, organism-based; conditions: in vivo; method in brief: as §2
Mus musculus [16] = assay: Clast in CD1 mouse assessed as niclosamide at 200 mg/kg, po; type: ADME, organism-based; conditions: in vivo; method in brief: as §2
Mus musculus [17] = assay: AUClast in CD1 mouse assessed as niclosamide at 200 mg/kg, po; type: ADME, organism-based; parameters: dose 200 mg/kg, route oral, time 0 - last; conditions: in vivo; method in brief: as §2
Mus musculus [18] = assay: Half life in CD1 mouse assessed as niclosamide at 200 mg/kg, po measured for 45 to 240 mins; type: ADME, organism-based; conditions: in vivo; method in brief: as §2
Mus musculus [19] = assay: Half life in CD1 mouse assessed as niclosamide at 200 mg/kg, po measured for 24 to 48 hrs; type: ADME, organism-based; conditions: in vivo; method in brief: as §2
Mus musculus [20] = assay: Toxicity in NOD/SCID mouse assessed as change in body weight at 200 mg/kg, po administered 6 days a week for 3 weeks; type: organism-based; conditions: in vivo
Method in brief: (§3)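 NOD/SCID mice dosed orally with 200 mg/kg in corn oil, or corn oil vehicle, 6 days a week for 3 weeks. Observed throughout for side effects and behavior. Body weight taken on the first dosing day (week 0) and on the day after the last dose (week 3).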

Mus musculus [21] = assay: Toxicity in NOD/SCID mouse assessed as change in behavior at 200 mg/kg, po administered 6 days a week for 3 weeks; type: organism-based; conditions: in vivo; method in brief: as §3

SMILES	inhibition (U2OS)	IC50 (HEK293) [nM]	also measured
O=c1oc2ccc(Cl)cc2c(=O)n1-c1ccc(C(F)(F)F)cc1Cl	Active	330	IC50 (HCT-116 [1]): 550 nM; Drug uptake (Plasma [2]): Active
O=C(Nc1ccc(C(F)(F)F)cc1)c1cc(Cl)ccc1O	Active	290	IC50 (HCT-116 [1]): 670 nM
CN(C(=O)c1cc(Cl)ccc1O)c1ccc(C(F)(F)F)cc1	inactive	> 12000	
O=C(Nc1ccccc1)c1cc(Cl)ccc1O	inactive	11800	
O=C(Nc1ccc(Cl)cc1Cl)c1cc(Cl)ccc1O	Active	420	IC50 (HCT-116 [1]): 1180 nM; bioavailability [3]: 12%; clearance [4]: 27 mL/min/kg; Vd [5]: 0.3 L/kg; half-life [6]: 156 min
O=C(Nc1c(Cl)cccc1Cl)c1cc(Cl)ccc1O	inactive	> 12000	growth inhibition (GI) (HCT-116 [7]): inactive
O=C(Nc1ccccc1Cl)c1cc(Cl)ccc1O	inactive	3050	
O=C(Nc1cc(Cl)ccc1Cl)c1cc(Cl)ccc1O	Active	750	
O=C(NC(=O)c1cc(Cl)ccc1O)c1ccc(C(F)(F)F)cc1	inactive	> 12000	
O=C(Nc1c(F)cccc1F)c1cc(Cl)ccc1O		> 12000	
O=C(Nc1ccccc1)c1ccc(NC(=O)c2cc(Cl)ccc2O)cc1	inactive	32900	
O=C(Nc1ccc([N+](=O)[O-])cc1Cl)c1cc(Cl)ccc1O [NICLOSAMIDE]	Active	340	IC50 (HCT-116 [1]): 450 nM; bioavailability [3]: 10%; clearance [4]: 20 mL/min/kg; Vd [5]: 0.9 L/kg; Drug uptake (Plasma [2]): Active; Drug metabolism (Plasma [8]): metabolite_detected; IC50 [9]: 130 nM; logP [10]: 5.95; logD [11]: 4.48
CC(=O)c1ccc(NC(=O)c2cc(Cl)ccc2O)cc1	inactive	6420	
O=C(NCc1ccc(C(F)(F)F)cc1)c1cc(Cl)ccc1O	inactive	15100	
NC(=O)c1ccc(NC(=O)c2cc(Cl)ccc2O)cc1	inactive	> 12000	
O=C(Nc1ccc(C(F)(F)F)cc1F)c1cc(Cl)ccc1O	Active	550	
CCCCCCCC(=O)Oc1ccc(Cl)cc1C(=O)Nc1ccc([N+](=O)[O-])cc1Cl	Active	230	IC50 (HCT-116 [1]): 610 nM; Drug metabolism (Plasma [12]): metabolite_detected; Tmax (Mus musculus [13]): 45 min; Cmax (Mus musculus [14]): 6.1 µg/mL; Tlast (Mus musculus [15]): 72 h; Clast (Mus musculus [16]): 0.049 µg/mL; AUClast (Mus musculus [17]): 22.4 µg·h/mL; t1/2 (Mus musculus [18]): 41.4 min; t1/2 (Mus musculus [19]): 12.2 h; Activity (Mus musculus [20]): Non-toxic; Activity (Mus musculus [21]): Non-toxic
O=C(Nc1ccc([N+](=O)[O-])cc1)c1cc(Cl)ccc1O	Active	990	

SMILES	inhibition (U2OS)	IC50 (HEK293) [nM]	also measured
O=C(Nc1ccc(Cl)c(Cl)c1)c1cc(Cl)ccc1O	Active	730	
O=c1oc2ccc(Cl)cc2c(=O)n1-c1ccc(C(F)(F)F)cc1	Active	320	
CCOC(=O)Oc1ccc(Cl)cc1C(=O)Nc1ccc(C(F)(F)F)cc1Cl	Active	340	IC50 (HCT-116 [1]): 510 nM
CS(=O)(=O)c1ccc(NC(=O)c2cc(Cl)ccc2O)c(Cl)c1	inactive	7660	
O=C(Nc1ccc(F)cc1F)c1cc(Cl)ccc1O	inactive	4020	
O=C(c1ccccc1)c1ccc(NC(=O)c2cc(Cl)ccc2O)cc1	inactive	15000	
O=C(Nc1ccc(C(F)(F)F)cc1Cl)c1cc(Cl)ccc1O	Active	560	IC50 (HCT-116 [1]): 540 nM; bioavailability [3]: 15%; clearance [4]: 39 mL/min/kg; Vd [5]: 1.1 L/kg; half-life [6]: 222 min
O=C(Nc1ccc(F)cc1Cl)c1cc(Cl)ccc1O	Active	1410	
O=C(Nc1ccc(F)c(Cl)c1)c1cc(Cl)ccc1O	Active	1210	
O=C(Nc1cc(Cl)ccc1O)c1ccc([N+](=O)[O-])cc1		> 12000	
O=C(Nc1cccc(Cl)c1)c1cc(Cl)ccc1O	Active	1650	
O=S(=O)(Nc1ccc(C(F)(F)F)cc1Cl)c1cc(Cl)ccc1O	inactive	2570	
O=C(Nc1cccc(C(F)(F)F)c1)c1cc(Cl)ccc1O	Active	890	
O=c1oc2ccc(Cl)cc2c(=O)n1-c1ccc([N+](=O)[O-])cc1Cl		370	
CC(=O)Oc1ccc(Cl)cc1C(=O)Nc1ccc(C(F)(F)F)cc1Cl	Active	320	
O=C(Nc1ccc(F)cc1)c1cc(Cl)ccc1O	inactive	3840	
O=C(Nc1cc(Cl)cc(Cl)c1)c1cc(Cl)ccc1O	Active	700	
O=C(Nc1ccc(Cl)cc1)c1cc(Cl)ccc1O	Active	1300	
